From ChEMBL document CHEMBL1125307, “Novel 1,2,4-oxadiazoles and 1,2,4-thiadiazoles as dual 5-lipoxygenase and cyclooxygenase inhibitors” (J Med Chem, 1992)
Active and inactive are the calls of the source. The calls are words filed in the database; no cut-off is given here.

Tests used:
[1] = molecular target: T1, Polyunsaturated fatty acid 5-lipoxygenase (Rattus norvegicus, UniProt P12527); assay: Evaluated in vitro for its inhibitory activity against 5-lipoxygenase
T1 sequence (P12527 whole entry): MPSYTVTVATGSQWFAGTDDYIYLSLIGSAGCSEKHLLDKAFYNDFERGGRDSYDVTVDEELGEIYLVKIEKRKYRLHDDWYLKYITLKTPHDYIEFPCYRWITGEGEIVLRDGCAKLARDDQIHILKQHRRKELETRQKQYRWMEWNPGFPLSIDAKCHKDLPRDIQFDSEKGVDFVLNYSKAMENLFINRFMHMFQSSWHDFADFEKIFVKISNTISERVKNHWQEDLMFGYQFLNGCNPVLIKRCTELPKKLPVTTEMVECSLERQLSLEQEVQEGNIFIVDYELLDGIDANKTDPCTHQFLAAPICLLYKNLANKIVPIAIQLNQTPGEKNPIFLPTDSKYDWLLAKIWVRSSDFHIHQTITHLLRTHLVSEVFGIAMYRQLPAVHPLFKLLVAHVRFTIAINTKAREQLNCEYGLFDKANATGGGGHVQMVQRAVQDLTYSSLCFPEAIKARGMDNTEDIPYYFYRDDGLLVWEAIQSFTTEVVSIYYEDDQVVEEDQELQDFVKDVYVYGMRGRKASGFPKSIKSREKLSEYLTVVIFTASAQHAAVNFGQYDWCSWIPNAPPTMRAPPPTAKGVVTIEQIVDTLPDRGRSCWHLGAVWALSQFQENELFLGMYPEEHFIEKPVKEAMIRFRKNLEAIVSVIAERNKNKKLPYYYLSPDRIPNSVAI

Cyclooxygenase = molecular target: T2, Cyclooxygenase (Rattus norvegicus, UniProt P35355+Q63921); assay: Evaluated in vitro for its inhibitory activity against Prostaglandin G/H synthase; format: protein assay
T2 sequence (P35355 whole entry): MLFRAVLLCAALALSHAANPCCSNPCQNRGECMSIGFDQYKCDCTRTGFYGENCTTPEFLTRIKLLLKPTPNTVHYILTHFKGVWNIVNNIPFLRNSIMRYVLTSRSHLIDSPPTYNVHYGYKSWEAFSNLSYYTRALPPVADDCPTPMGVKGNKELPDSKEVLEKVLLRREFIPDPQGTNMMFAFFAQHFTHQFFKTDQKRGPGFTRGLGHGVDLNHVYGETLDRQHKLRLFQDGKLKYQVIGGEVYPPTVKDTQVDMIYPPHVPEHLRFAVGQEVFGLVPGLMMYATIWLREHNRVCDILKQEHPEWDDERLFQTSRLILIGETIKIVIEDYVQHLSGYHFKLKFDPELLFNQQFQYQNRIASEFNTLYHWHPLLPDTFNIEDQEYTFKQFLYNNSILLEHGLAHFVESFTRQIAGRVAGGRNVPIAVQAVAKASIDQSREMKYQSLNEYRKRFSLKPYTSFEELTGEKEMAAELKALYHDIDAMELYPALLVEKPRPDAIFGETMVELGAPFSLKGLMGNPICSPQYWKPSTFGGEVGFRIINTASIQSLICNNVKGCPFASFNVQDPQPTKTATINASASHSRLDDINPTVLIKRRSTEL
T2 sequence (Q63921 whole entry): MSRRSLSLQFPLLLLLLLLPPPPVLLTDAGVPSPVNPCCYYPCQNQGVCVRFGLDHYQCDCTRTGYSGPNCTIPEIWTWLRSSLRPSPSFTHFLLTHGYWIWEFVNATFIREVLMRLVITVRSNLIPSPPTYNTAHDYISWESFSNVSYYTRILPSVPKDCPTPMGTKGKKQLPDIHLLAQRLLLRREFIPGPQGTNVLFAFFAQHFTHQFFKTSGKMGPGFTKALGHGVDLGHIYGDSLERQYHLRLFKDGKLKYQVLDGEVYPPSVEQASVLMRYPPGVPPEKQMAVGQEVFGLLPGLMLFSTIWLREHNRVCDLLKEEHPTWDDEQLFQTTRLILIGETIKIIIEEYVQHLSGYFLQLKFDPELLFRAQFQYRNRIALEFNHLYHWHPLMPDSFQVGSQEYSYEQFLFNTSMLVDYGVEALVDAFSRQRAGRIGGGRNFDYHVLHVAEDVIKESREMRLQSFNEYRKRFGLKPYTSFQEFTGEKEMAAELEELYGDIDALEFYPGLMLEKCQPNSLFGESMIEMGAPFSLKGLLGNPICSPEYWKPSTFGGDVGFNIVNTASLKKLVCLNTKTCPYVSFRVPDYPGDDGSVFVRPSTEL

Rattus norvegicus [2] = assay: Evaluated for the antiinflammatory activity by measuring the percentage inhibition of edema in the carrageenan foot-pad edema test at the dose of 10 mg/kg; format: functional
How it was run: (§1)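 Male Wistar rats dosed orally (0.5% HPMC/0.2% Tween 80 or Labrafils, 10 mL/kg) 1 h before subplantar injection of 0.10 mL 1% carrageenan into right hind paw under light anesthesia. Paw volume by mercury plethysmography at challenge and 5 h later; percent inhibition ± SEM versus vehicle group. Doses 10.0 and 30.0 mg/kg po, 7-14 rats per dose.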

Rattus norvegicus [3] = assay: Evaluated for the antiinflammatory activity by measuring the percentage inhibition of edema in the carrageenan foot-pad edema test at the dose of 30 mg/kg; format: functional; how it was run: as §1
Rattus norvegicus [4] = species: Rattus norvegicus; assay: Ratio of IC50 against 5-LO to that of CO enzyme.
How it was run: (§2)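 In ionophore-stimulated RBL-1 cells (2×10^6/mL, PBS with 1.0 mM Ca, 10 min compound preincubation at room temperature, 5 μM A23187 for 7 min at 37 °C), supernatant LTB₄ (5-LO) and PGF₂α (CO) were each quantified by RIA over 0.10–10.0 μM. IC50s came from linear regression, and the ratio is the 5-LO IC50 over the CO IC50.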

[5] = molecular target: T1, Polyunsaturated fatty acid 5-lipoxygenase; assay: Evaluated in vitro for its inhibitory activity against 5-lipoxygenase; N=Inactive, <50% inhibition at 10 uM concentration
How it was run: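 RBL-1 cells grown in MEM + 12% FBS, washed in PBS pH 7.4, resuspended at 2×10^6 cells/mL in PBS with 1.0 mM calcium. Preincubated 10 min at room temperature with compound in DMSO, then stimulated with A23187 (5 μM) 7 min at 37 °C; stopped on ice. Supernatant LTB4 by radioimmunoassay.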

[6] = molecular target: T3, Polyunsaturated fatty acid 5-lipoxygenase (Rattus norvegicus) (UniProt P12527); details: at 10 µM
T3 sequence (whole entry): T1 sequence (P12527 whole entry)

Rattus norvegicus [7] = assay: Compound was evaluated for the antiinflammatory activity by measuring the dose (po) which inhibited Mycobacterium induced foot-pad edema in rats; N=Inactive, <30% inhibition at 10 mg/kg po; format: functional, organism-based; parameters: dose 10 mg/kg
Rattus norvegicus [8] = assay: Evaluated for the percent rats with ulcers at the dose of 200 mg/kg (number of animals used per group in the experiment are 10 ); format: functional
How it was run: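 Male outbred Wistar rats (100-250 g) fasted 24 h, given compound orally in 0.5% HPMC (2 mL/kg), then denied food and water 6 more h. Killed with CO2; stomachs opened along greater curvature and scored for ulcers. Percent of rats with ulcers per dose; up to 200 mg/kg po, 10 rats per dose.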

Rattus norvegicus [9] = assay: Evaluated for the antiinflammatory activity by measuring the dose (po) which inhibited Mycobacterium induced foot-pad edema in rats; format: functional
[10] = molecular target: T1, Polyunsaturated fatty acid 5-lipoxygenase; assay: Inhibitory activity against 5-Lipoxygenase
How it was run: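 Rat basophilic leukemia RBL-1 cells were grown in suspension in MEM with 12% FBS, washed, and resuspended at 2×10^6 cells/mL in PBS pH 7.4 with 1.0 mM calcium. Compound in DMSO was preincubated 10 min at room temperature, then 5 μM A23187 was added for 7 min at 37 °C. LTB₄ in the supernatant was measured by RIA at 0.10–10.0 μM. IC50 was determined by linear regression.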

Rattus norvegicus [11] = species: Rattus norvegicus; assay: Ratio of IC50 against 5-LO and COX; how it was run: as §2
Rattus norvegicus [12] = assay: Compound was evaluated for the antiinflammatory activity by taking the percentage inhibition of edema in the carrageenan foot-pad edema test at the dose of 10 mg/kg; format: functional; how it was run: as §1
Rattus norvegicus [13] = assay: Compound was evaluated for the antiinflammatory activity by taking the percentage inhibition of edema in the carrageenan foot-pad edema test at the dose of 30 mg/kg; format: functional; how it was run: as §1
[14] = molecular target: Cyclooxygenase (Rattus norvegicus) (UniProt P35355+Q63921); assay: Inhibitory activity against Prostaglandin G/H synthase at 10 uM; format: protein assay
How it was run: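 Cyclooxygenase read-out in RBL-1 cells (2×10^6 cells/mL in PBS with 1.0 mM calcium): 10 min room-temperature preincubation with compound in DMSO, A23187 (5 μM) stimulation 7 min at 37 °C, ice stop. Supernatant PGF2α by radioimmunoassay; percent inhibition at a 10 μM screening concentration.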

What does the source list for `CC(C)(C)c1cc(-c2noc(N)n2)cc(C(C)(C)C)c1O`?
IC50 [1]: 2500 nM; IC50 (Cyclooxygenase): 3 µM; inhibition in vivo at 10 mg/kg (Rattus norvegicus [2]): 36%; inhibition in vivo at 30 mg/kg (Rattus norvegicus [3]): 39%; Ratio (Rattus norvegicus [4]): 0.83

How did the IC50 [1] turn out when `CN(C)Cc1nc(-c2cc(C(C)(C)C)c(O)c(C(C)(C)C)c2)no1.Cl` was run?
The IC50 was 7700 nM.

And the IC50 (Cyclooxygenase)?
The IC50 was 0.73 µM.

And the Ratio (Rattus norvegicus [4])?
The Ratio was 10.5.

`CC(C)(C)c1cc(-c2nc(CN3CCCC3)no2)cc(C(C)(C)C)c1O` was tested. Which IC50 [5] did it give?
The IC50 was “Inactive”.

`CC(C)(C)c1cc(-c2noc(S)n2)cc(C(C)(C)C)c1O` was tested. Which IC50 (Cyclooxygenase) did it give?
The IC50 was 0.05 µM.

And the Ratio (Rattus norvegicus [4])?
The Ratio was 68.

`CC(C)(C)c1cc(-c2nc(=S)o[nH]2)cc(C(C)(C)C)c1O` was tested. Which IC50 [1] did it give?
Its IC50 is 3400 nM.

For `CC(C)(C)c1cc(-c2noc(O)n2)cc(C(C)(C)C)c1O`, which IC50 [5] is on record?
Its IC50 is “Inactive”.

What about the IC50 (Cyclooxygenase) of the same molecule?
The IC50 was 4.7 µM.

Which inhibition [6] does the source give for `CCOC(=O)c1nc(-c2cc(C(C)(C)C)c(O)c(C(C)(C)C)c2)ns1` here?
Its inhibition is 91%.

How did the IC50 [1] turn out when `CC(C)(C)c1cc(-c2nc(N)no2)cc(C(C)(C)C)c1O` was run?
Its IC50 is 3600 nM.

What about the IC50 (Cyclooxygenase) of the same molecule?
The IC50 was 1.9 µM.

And the ID40 (Rattus norvegicus [7])?
The ID40 was “inactive”.

And the inhibition in vivo at 10 mg/kg (Rattus norvegicus [2])?
Its inhibition in vivo at 10 mg/kg is 43.6%.

And the inhibition in vivo at 30 mg/kg (Rattus norvegicus [3])?
The inhibition in vivo at 30 mg/kg was 32.9%.

And the Ratio (Rattus norvegicus [4])?
The Ratio was 1.9.

`CC(C)(C)c1cc(-c2nsc(N=C(N)N)n2)cc(C(C)(C)C)c1O.Cl` was tested. Which IC50 [1] did it give?
Its IC50 is 140 nM.

And the IC50 (Cyclooxygenase)?
The IC50 was 1.6 µM.

What about the Activity (Rattus norvegicus [8]) of the same molecule?
The Activity was 0%.

What about the ID40 (Rattus norvegicus [9]) of the same molecule?
Its ID40 is 5.1 mg/kg.

What about the inhibition in vivo at 10 mg/kg (Rattus norvegicus [2]) of the same molecule?
Its inhibition in vivo at 10 mg/kg is 46.1%.

And the inhibition in vivo at 30 mg/kg (Rattus norvegicus [3])?
The inhibition in vivo at 30 mg/kg was 61.3%.

And the Ratio (Rattus norvegicus [4])?
Its Ratio is 0.088.

How did the IC50 [10] turn out when `CCO/C=N/c1noc(-c2cc(C(C)(C)C)c(O)c(C(C)(C)C)c2)n1` was run?
The IC50 was 1500 nM.

And the Ratio (Rattus norvegicus [11])?
Its Ratio is 0.21.

What about the IC50 (Cyclooxygenase) of the same molecule?
Its IC50 is 7.2 µM.

What about the inhibition in vivo at 10 mg/kg (Rattus norvegicus [12]) of the same molecule?
The inhibition in vivo at 10 mg/kg was 21%.

And the inhibition in vivo at 30 mg/kg (Rattus norvegicus [13])?
The inhibition in vivo at 30 mg/kg was 37.3%.

For `CC(C)(C)c1cc(-c2nsc(N)n2)cc(C(C)(C)C)c1O`, which IC50 [1] is on record?
Its IC50 is 330 nM.

And the IC50 (Cyclooxygenase)?
The IC50 was 2.2 µM.

And the Ratio (Rattus norvegicus [4])?
The Ratio was 0.15.

For `CNCc1noc(-c2cc(C(C)(C)C)c(O)c(C(C)(C)C)c2)n1`, which IC50 [5] is on record?
Its IC50 is “Inactive”.

And the inhibition [14]?
The inhibition was 78%.

For `CN(C)Cc1nc(-c2cc(C(C)(C)C)c(O)c(C(C)(C)C)c2)ns1.Cl`, which IC50 [5] is on record?
The IC50 was “Inactive”.
